We go through nine compounds from publication PMC5708124 (Nature microbiology, 2017).

Assay [1] deals with P. berghei ANKA MRA868 GAMs, Anopheles stephensi mosquitoes. The assay is described as follows: In vivo transmission-blocking effect. Also on record: species or system P. berghei in CD-1 mice. The note with it: mice given two doses 12 h apart: 100 mg/kg GNF compounds, 30 mg/kg DHA.
Assay [2] deals with PfMDR1 mutant lines versus parental ABS parasites (Dd2-B2, FCB). The assay is described as follows: Drug susceptibility profiling of HHQ-resistant lines in ABS parasites. Type of assay: cell-based, Plasmodium falciparum. The conditions noted are these: for changes in susceptibility: all three lines: PfMDR1^edF1072L, PfMDR1^selY290F.
The subject of another assay is Dd2-B2 late rings. The assay can be described thus: Hb endocytosis by Western blot. Type of assay: cell-based, Plasmodium falciparum. The note with it: 5′ the IC50 for 5 h, normalized to DMSO control. The procedure, abridged:
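Sorbitol-synchronized parasites were exposed to test compound at 5x IC50 for 5 h, starting at the late ring stage. Lysates were blotted to nitrocellulose and probed overnight at 4°C with rabbit anti-human Hb (1:5,000) and anti-β-actin (1:2,000). Detection was by ECL. Hb band intensities were normalized to β-actin and compared with untreated controls. Repeated on 3–4 independent occasions.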

The test system of assay [3] is male gametes from stage V GAMs. The assay is described as follows: Dual gamete formation assay, male gamete formation. Type of assay: cell-based, Plasmodium falciparum. The conditions noted are these: Plasmodium falciparum, 24 h.
Assay [4] deals with female gametes from stage V GAMs. The assay is described as follows: Dual gamete formation assay, female gamete formation. Type of assay: cell-based, Plasmodium falciparum. The conditions noted are these: Plasmodium falciparum, 24 h.
Assay [5] relates to compound-exposed Pf GAMs in Anopheles stephensi mosquitoes. The assay can be described thus: Membrane-feeding assay with A. stephensi mosquitoes. The note with it: positive control at 3′ the GAM IC50, in words. Type of assay: in vivo, Plasmodium falciparum. Put shortly: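 Day-12 gametocytes were treated 3 days at 1x or 3x their late-stage IC50, with compound refreshed daily, then held 4 days without compound. Controls were 0.25% DMSO and methylene blue at 3x. Stage V cultures (50% Hct, 0.01–0.16% parasitemia) were membrane-fed for 30 min to A. stephensi, kept at 26°C and 78% RH. Midguts were dissected on day 7–8, stained with mercurochrome and oocysts counted blind. Prevalence is the percentage of mosquitoes with at least one oocyst.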

Read-outs that look alike come from different tables or passages of the source.

`C[C@H]1[C@@H](O)O[C@@H]2O[C@@]3(C)CC[C@H]4[C@H](C)CC[C@@H]1[C@@]24OO3` [DHA, dihydroartemisinin, reference compound]: in assay [1], the “reduction in oocyst burden” value is on record as 75% and the “reduction in the number of infected mosquitoes” value is recorded as 65%. The “fold increased susceptibility versus Dd2-B2” value in assay [2] (all three mutations (F1072L, S1075I, Y290F)) was ~ 1.6 fold.
For the compound `CCNCCCC(C)Nc1ccnc2cc(Cl)ccc12` (stereo not shown) [md-CQ, monodesethyl-CQ], the changes in susceptibility entry in assay [2] (PfMDR1^edS1075I) is “no changes”.
For `CC1(C)N=C(N)N=C(N)N1OCCCOc1cc(Cl)c(Cl)cc1Cl` [WR99210], the “reduction of Hb levels within parasites” value with Dd2-B2 late rings is reported as “no significant changes”.
For `CCN(CC)CCCC(C)Nc1ccnc2cc(Cl)ccc12` (stereo not shown) [CQ, chloroquine], the changes in susceptibility entry in assay [2] (PfMDR1^edS1075I) was “no changes”.
Same read-out and setting: the result for `CCNCc1cc(Nc2ccnc3cc(Cl)ccc23)ccc1O` [md-ADQ, md-amodiaquine] reads “no changes”.
On the same count and under the same terms, for `Clc1ccc2c(N3CCN(CCCN4CCN(c5ccnc6cc(Cl)ccc56)CC4)CC3)ccnc2c1` [piperaquine] the value was “no changes”.
Regarding `CN(C)c1ccc2nc3ccc(=[N+](C)C)cc-3sc2c1` [Methylene Blue, methylene blue], the IC50 in assay [3] (read-out: Mean IC50 (lower 95% CI - upper 95% CI) Male carry-over) was found to be 61.5 nM; in assay [3] (read-out: Mean IC50 (lower 95% CI - upper 95% CI) Male wash-out), 147 nM; in assay [4] (read-out: Mean IC50 (lower 95% CI - upper 95% CI) Female carry-over), 162 nM; in assay [4] (read-out: Mean IC50 (lower 95% CI - upper 95% CI) Female wash-out) it was 846 nM. Besides, the transmission-blocking activity entry in assay [5] is on record as “maximal”.
Regarding `C=C[C@H]1C[N@@]2CC[C@H]1C[C@H]2[C@H](O)c1ccnc2ccc(OC)cc12` [QN, quinine], in assay [2] (GNF-Pf-5668-3C4D2 line (four pfmdr1 copies + F1072L (AB 69%))), the “fold increased susceptibility compared to wild-type Dd2-B2” value is on record as 1.7 fold. Also, the results for the “fold higher susceptibility versus Dd2-B2” value in assay [2] (PfMDR1^edF1072L) and in assay [2] (PfMDR1^selY290F (GNF-Pf-5660-2B6H1)) were 3.6 fold and 3.7 fold, respectively. In addition, in assay [2] (PfMDR1^edS1075I), the “fold increased susceptibility versus Dd2-B2” value is 5.1 fold. Besides, the “susceptibility in GNF-Pf-5668-3C4D2 compared to PfMDR1^edF1072L” value in assay [2] (i.e. higher IC50 values) is “decreased susceptibility”.
Regarding ferroquine, the changes in susceptibility entry in assay [2] (PfMDR1^edS1075I) is “no changes”.
